Experimental data: ChEMBL document CHEMBL2412970, “Synthesis and anticancer activity of 2,4-disubstituted furo[3,2-b]indole derivatives” (Eur J Med Chem, 2013)
The source made the active and inactive calls. No cut-off for these calls is given here.

What was measured:
A498 [1] = test: Antitumor activity against human A498 cells xenografted in BALB/cAnN.Cg-Foxn1nu/CrlNarl nude mouse assessed as suppression of tumor growth at 30 to 60 mg/kg/day, ip qd; format: functional, organism-based; conditions: TDE = time-dependent effect
Procedure, shortened: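 Male nude mice (18–20 g, 4–6 weeks) were inoculated subcutaneously with A498 cells, 2 × 10⁶ per mouse in 0.1 mL PBS. Once tumors reached 100 mm³, mice were randomized and given ip doses of 30 or 60 mg/kg, 5 times per week for 4 weeks. Body weight and tumor size were recorded every 7 days over 28 days. Volume = 1/2 ([…]).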

COLO 205 = test: Cytotoxicity against human COLO205 cells after 48 hrs by sulforhodamine B assay; format: functional; conditions: COLO 205, 48 h
NCI-H23 = test: Cytotoxicity against human NCI-H23 cells after 48 hrs by sulforhodamine B assay; format: functional; conditions: NCI-H23, 48 h
A498 [2] = test: Cytotoxicity against human A498 cells assessed as reduction in cell viability at 0.25 uM after 48 hrs by MTT assay relative to control; format: functional
Mus musculus = test: Toxicity in BALB/cAnN.Cg-Foxn1nu/CrlNarl nude mouse assessed as change in body weight at 30 to 60 mg/kg/day, ip qd administered 5 times a week for 28 days measured every 7 days; format: organism-based; parameters: route intraperitoneal; conditions: in vivo
Procedure, shortened: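 Male nude mice, 18–20 g, 4–6 weeks old, carried subcutaneous A498 xenografts (2 × 10⁶ cells in 0.1 mL PBS). Once nodules reached 100 mm³, mice were randomized, eight per group. They received ip 30 or 60 mg/kg 5 times weekly for 4 weeks, with body weight and tumor size recorded every 7 days over 28 days.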

RXF 393 = test: Cytotoxicity against human RXF393 cells after 48 hrs by sulforhodamine B assay; format: functional; conditions: RXF 393, 48 h
A498 [3] = test: Cytotoxicity against human A498 cells assessed as reduction in cell viability at 1 uM after 48 hrs by MTT assay relative to control; format: functional
Malme-3M = test: Cytotoxicity against human MALME-3M cells after 48 hrs by sulforhodamine B assay; format: functional
A498 [4] = test: Ratio of YC-1 IC50 to compound IC50 for human A498 cells after 48 hrs by MTT assay; format: functional
BT-549 = test: Cytotoxicity against human BT549 cells after 48 hrs by sulforhodamine B assay; format: functional; conditions: BT-549, 48 h
A498 [5] = test: Induction of apoptosis in human A498 cells assessed as caspase-9 activation at 0.5 uM after 24 hrs by Western blotting analysis; format: functional, cell-based
Procedure, shortened: (§1)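 A498 cells exposed for 6, 12, 24, 36 or 48 h, then washed in PBS and lysed. Lysates were held on ice for 30 min and spun at 12 000g for 20 min. Supernatant protein was measured by Bradford assay, run on 10% SDS-PAGE and transferred to nitrocellulose. Blots were probed for AIF, Endo G, Apaf-1, cytochrome c, caspase 9 and caspase 3, with β-actin as loading control; n = 3 independent experiments.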

LOX IMVI = test: Cytotoxicity against human LOXIMVI cells after 48 hrs by sulforhodamine B assay; format: functional
A498 [6] = test: Induction of apoptosis in human A498 cells assessed as late apoptotic cells at 0.5 uM after 48 hrs by AnnexinV/FITC-propidium iodide staining-based flow cytometry (reference value: 9.6%); format: functional
Procedure, shortened: (§2)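 Flow cytometry with annexin V-FITC/PI double labeling of A498 cells treated for 12, 24, 36 or 48 h; untreated cells served as the 0 h control. Stained in binding buffer for 15 min at room temperature in the dark, with more binding buffer added just before analysis. Annexin V+/PI− (Q4) counted as early apoptotic and annexin V+/PI+ (Q2) as late apoptotic.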

A498 [7] = test: Cell cycle arrest in human A498 cells assessed as accumulation at S phase at 0.5 uM after 48 hrs by propidium iodide staining-based flow cytometry (reference value: 15.92 +/- 0.03%); format: functional
A498 [8] = test: Induction of apoptosis in human A498 cells assessed as late apoptotic cells at 0.5 uM after 24 hrs by AnnexinV/FITC-propidium iodide staining-based flow cytometry (reference value: 9.6%); format: functional; procedure, shortened: as §2
A498 [9] = test: Induction of apoptosis in human A498 cells assessed as early apoptotic cells at 0.5 uM after 48 hrs by AnnexinV/FITC-propidium iodide staining-based flow cytometry (reference value: 3.9%); format: functional
Detroit 551 = test: Cytotoxicity against human Detroit 551 cells after 48 hrs by MTT assay; format: cell-based; conditions: Detroit 551, 48 h
KM12 = test: Cytotoxicity against human KM12 cells after 48 hrs by sulforhodamine B assay; format: functional; conditions: KM12, 48 h
OVCAR-4 = test: Cytotoxicity against human OVCAR4 cells after 48 hrs by sulforhodamine B assay; format: functional; conditions: OVCAR-4, 48 h
MDA-MB-468 = test: Cytotoxicity against human MDA-MB-468 cells after 48 hrs by sulforhodamine B assay; format: functional; conditions: MDA-MB-468, 48 h
UO-31 = test: Cytotoxicity against human UO31 cells after 48 hrs by sulforhodamine B assay; format: functional; conditions: UO-31, 48 h
A549 = test: Cytotoxicity against human A549/ATCC cells after 48 hrs by sulforhodamine B assay; format: functional; conditions: A549, 48 h
HCT-15 = test: Cytotoxicity against human HCT15 cells after 48 hrs by sulforhodamine B assay; format: functional; conditions: HCT-15, 48 h
A498 [10] = test: Induction of apoptosis in human A498 cells assessed as increase in Apaf-1 level at 0.5 uM after 6 to 48 hrs by Western blotting analysis; format: functional, cell-based; procedure, shortened: as §1
HCT-116 = test: Cytotoxicity against human HCT116 cells after 48 hrs by sulforhodamine B assay; format: functional; conditions: HCT-116, 48 h
MDA-MB-231 = test: Cytotoxicity against human MDA-MB-231 cells after 48 hrs by sulforhodamine B assay; format: functional; conditions: MDA-MB-231, 48 h
HOP-62 = test: Cytotoxicity against human HOP62 cells after 48 hrs by sulforhodamine B assay; format: functional; conditions: HOP-62, 48 h
A498 [11] = test: Cytotoxicity against human A498 cells after 48 hrs by MTT assay; format: functional, cell-based
[12] = read-out: pLC50 (the source's name) (converted)

## OCc1ccc(Cn2c3ccccc3c3oc(CO)cc32)o1
A498 [1]
  Activity: tde
COLO 205
  GI50: 61.7 µM
COLO 205; [12]
  CC50: > 100 µM
COLO 205; read-out: pTGI
  TGI: > 100 µM
NCI-H23
  GI50: > 100 µM
NCI-H23; [12]
  CC50: > 100 µM
NCI-H23; read-out: pTGI
  TGI: > 100 µM
A498 [2]
  Activity: 39.5%
Mus musculus
  Activity: Non-toxic
RXF 393
  GI50: 75.9 µM
RXF 393; [12]
  CC50: > 100 µM
RXF 393; read-out: pTGI
  TGI: > 100 µM
A498 [3]
  Activity: 19.4%
Malme-3M
  GI50: > 100 µM
Malme-3M; [12]
  CC50: > 100 µM
Malme-3M; read-out: pTGI
  TGI: > 100 µM
A498 [4]
  Ratio IC50: 1.5
BT-549
  GI50: 3.89 µM
BT-549; [12]
  CC50: > 100 µM
BT-549; read-out: pTGI (converted)
  TGI: 61.7 µM
A498 [5]
  Activity: Active
LOX IMVI
  GI50: 66.1 µM
LOX IMVI; [12]
  CC50: > 100 µM
LOX IMVI; read-out: pTGI
  TGI: > 100 µM
A498 [6]
  Activity: 21.2%
A498 [7]
  Activity: 10.64%
A498 [8]
  Activity: 15.6%
A498 [9]
  Activity: 41%
Detroit 551
  IC50: > 50 µM
KM12
  GI50: > 100 µM
KM12; [12]
  CC50: > 100 µM
KM12; read-out: pTGI
  TGI: > 100 µM
OVCAR-4
  GI50: 4.27 µM
OVCAR-4; [12]
  CC50: > 100 µM
OVCAR-4; read-out: pTGI
  TGI: > 100 µM
MDA-MB-468
  GI50: 0.17 µM
MDA-MB-468; read-out: pTGI (converted)
  TGI: 0.562 µM
UO-31
  GI50: 50.1 µM
UO-31; [12]
  CC50: > 100 µM
UO-31; read-out: pTGI
  TGI: > 100 µM
A549
  GI50: 64.6 µM
A549; [12]
  CC50: > 100 µM
A549; read-out: pTGI
  TGI: > 100 µM
HCT-15
  GI50: 87.1 µM
HCT-15; [12]
  CC50: > 100 µM
HCT-15; read-out: pTGI
  TGI: > 100 µM
A498 [10]
  Activity: Active
HCT-116
  GI50: 0.912 µM
HCT-116; [12]
  CC50: > 100 µM
HCT-116; read-out: pTGI
  TGI: > 100 µM
MDA-MB-231
  GI50: 74.1 µM
MDA-MB-231; [12]
  CC50: > 100 µM
MDA-MB-231; read-out: pTGI
  TGI: > 100 µM
HOP-62
  GI50: > 100 µM
HOP-62; [12]
  CC50: > 100 µM
HOP-62; read-out: pTGI
  TGI: > 100 µM
A498 [11]
  Activity: Dose-dependent effect
A498 [11]; A498, 48 h
  IC50: 0.21 µM
